From ChEMBL document CHEMBL1138301, “N-(2-Amino-phenyl)-4-(heteroarylmethyl)-benzamides as new histone deacetylase inhibitors” (Bioorg Med Chem Lett, 2007) come the findings set out here.

Calls of active or inactive are those of the source.

Sequence of Histone deacetylase 1 (Q13547 whole entry): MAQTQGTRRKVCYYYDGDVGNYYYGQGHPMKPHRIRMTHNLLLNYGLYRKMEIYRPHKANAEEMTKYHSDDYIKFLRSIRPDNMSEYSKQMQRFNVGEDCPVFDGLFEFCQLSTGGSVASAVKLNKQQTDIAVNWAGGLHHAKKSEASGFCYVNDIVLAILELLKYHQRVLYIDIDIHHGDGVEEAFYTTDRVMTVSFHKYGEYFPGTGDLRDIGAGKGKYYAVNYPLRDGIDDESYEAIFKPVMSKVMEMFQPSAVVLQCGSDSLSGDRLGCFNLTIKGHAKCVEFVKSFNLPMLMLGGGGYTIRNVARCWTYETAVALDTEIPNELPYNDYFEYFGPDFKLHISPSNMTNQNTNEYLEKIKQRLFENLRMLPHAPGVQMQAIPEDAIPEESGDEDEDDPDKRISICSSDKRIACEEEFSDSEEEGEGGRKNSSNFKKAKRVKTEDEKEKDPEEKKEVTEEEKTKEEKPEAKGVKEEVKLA

The test system of the first data set is HMEC. Nature of the data set: Antiproliferative activity against human HMEC cells by MTT assay. Type of data set: cell-based.
Settings: not given
The procedure, abridged: (§1)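 MTT read-out of cell proliferation/cytotoxicity in human colon cancer HCT116 cells and in normal human mammary epithelial cells (HMEC); IC50 derived.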
Background: Tetrazolium assays rely on reduction of a dye to a coloured formazan, in cell work by metabolically active cells.
A word on the IC50: it is the point on the concentration scale where inhibition reaches its midpoint. `Nc1ccccc1NC(=O)c1ccc(CC2Cc3ccccc3C2=O)cc1` (stereo unspecified) registered an IC50 of 8 µM.

Consider `COc1ccc(Cn2c(=O)n(Cc3ccc(C(=O)Nc4ccccc4N)cc3)c(=O)c3ccccc32)cc1`, for which the concentration for half-maximal inhibition (IC50) was greater than 25 µM.

Molecule `Cn1c(=O)n(Cc2ccc(C(=O)Nc3ccccc3N)cc2)c(=O)c2ccccc21` had an IC50 greater than 42 µM.

`Nc1ccccc1NC(=O)c1ccc(Cn2c(=O)c3ccccc3n(CCN3CCOCC3)c2=O)cc1` displayed an IC50 greater than 25 µM.

As for `CN(C)CCn1c(=O)n(Cc2ccc(C(=O)Nc3ccccc3N)cc2)c(=O)c2ccccc21`, the IC50 was greater than 25 µM.

For the molecule `Nc1ccccc1NC(=O)c1ccc(CN2Cc3ccccc3C2=O)cc1`, the concentration for half-maximal inhibition (IC50) stood at 37 µM.

`Nc1ccccc1NC(=O)c1ccc(Cn2nnc3ccccc3c2=O)cc1` showed an IC50 of 17 µM.

`Nc1ccccc1NC(=O)c1ccc(Cn2cnc3ccsc3c2=O)cc1`: the IC50 is greater than 50 µM.

In turn, `Nc1ccccc1NC(=O)c1ccc(Cc2coc3ccccc3c2=O)cc1` returned a 50% inhibitory concentration (IC50) of 9 µM.

A further data set deals with T-24. Nature of the data set: Induction of p21WAF1/Cip1 expression in human T24 cells […] after 16 hrs by Western blot analysis relative to MS-275. It counts as functional, cell-based. The following applies: T-24, 16 h. The procedure, abridged: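 T24 cells exposed to 0, 1, 5 and 25 µM or DMSO alone for 16 h. Whole-cell lysates analysed by Western blot with p21WAF1/Cip1 antibody. Relative effective concentration expressed against MS-275 at 1 µM.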
(In general: A western blot detects proteins with antibodies after separation by electrophoresis.)
By EC50 is commonly meant the concentration needed to bring the measured effect to its halfway point. As to `Nc1ccccc1NC(=O)c1ccc(CC2Cc3ccccc3C2=O)cc1` (stereo unspecified), the EC50 stood at 2 µM.

For the molecule `COc1ccc(Cn2c(=O)n(Cc3ccc(C(=O)Nc4ccccc4N)cc3)c(=O)c3ccccc32)cc1`, the concentration giving a half-maximal response (EC50) was determined as 3 µM.

Take `Cn1c(=O)n(Cc2ccc(C(=O)Nc3ccccc3N)cc2)c(=O)c2ccccc21`: the EC50 is 1 µM.

On to `Nc1ccccc1NC(=O)c1ccc(Cn2c(=O)c3ccccc3n(CCN3CCOCC3)c2=O)cc1`, for which the EC50 is 5 µM.

With `CN(C)CCn1c(=O)n(Cc2ccc(C(=O)Nc3ccccc3N)cc2)c(=O)c2ccccc21`, the EC50 came out at 1 µM.

As to `Nc1ccccc1NC(=O)c1ccc(CN2Cc3ccccc3C2=O)cc1`, the half-maximal effective concentration (EC50) amounted to 2 µM.

As for `Nc1ccccc1NC(=O)c1ccc(Cn2nnc3ccccc3c2=O)cc1`, the half-maximal effective concentration (EC50) was 1 µM.

In the case of `Nc1ccccc1NC(=O)c1ccc(Cn2cnc3ccsc3c2=O)cc1`, the EC50 is 1 µM.

Turning to `Nc1ccccc1NC(=O)c1ccc(Cc2coc3ccccc3c2=O)cc1`, the EC50 is 1 µM.

Test system in the next data set: not listed separately
The data set is described as follows: Half life in Sprague-Dawley rat at 2.5 mg/kg, iv. It counts as ADME, organism-based. Further details: dose 2.5 mg/kg, route intravenous. The following applies: in vivo. The procedure, abridged:
(§2)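 Pharmacokinetics with single dosing at 2.5 mg/kg iv or 5.0 mg/kg po. Vehicles were acidified saline or acidified saline/PEG400. Half-life and oral availability were determined.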
As a reminder, the half-life is the time needed for the level to fall by half in the phase considered. The low end stands for rapid decline, the high end for slow decline. `CN(C)CCn1c(=O)n(Cc2ccc(C(=O)Nc3ccccc3N)cc2)c(=O)c2ccccc21`: the half-life was 2.1 h.

Turning to `Nc1ccccc1NC(=O)c1ccc(CN2Cc3ccccc3C2=O)cc1`, the half-life was 0.6 h.

As for `Nc1ccccc1NC(=O)c1ccc(Cn2cnc3ccsc3c2=O)cc1`, the half-life is 1.4 h.

The subject of the next data set is HCT-116. Nature of the data set: Apoptosis in human HCT116 cells.
Settings: not given
Type of data set: functional, cell-based.
Regarding `Nc1ccccc1NC(=O)c1ccc(CC2Cc3ccccc3C2=O)cc1` (stereo unspecified), the result was Active.

As for `COc1ccc(Cn2c(=O)n(Cc3ccc(C(=O)Nc4ccccc4N)cc3)c(=O)c3ccccc32)cc1`, the result was Active.

In the case of `Cn1c(=O)n(Cc2ccc(C(=O)Nc3ccccc3N)cc2)c(=O)c2ccccc21`, the result was Active.

Consider `Nc1ccccc1NC(=O)c1ccc(Cn2c(=O)c3ccccc3n(CCN3CCOCC3)c2=O)cc1`, for which the result was Active.

For `CN(C)CCn1c(=O)n(Cc2ccc(C(=O)Nc3ccccc3N)cc2)c(=O)c2ccccc21`, the outcome was Active.

On to `Nc1ccccc1NC(=O)c1ccc(CN2Cc3ccccc3C2=O)cc1`, for which the outcome was Active.

Regarding `Nc1ccccc1NC(=O)c1ccc(Cn2nnc3ccccc3c2=O)cc1`, the outcome was Active.

On to `Nc1ccccc1NC(=O)c1ccc(Cn2cnc3ccsc3c2=O)cc1`, for which the result was Active.

Turning to `Nc1ccccc1NC(=O)c1ccc(Cc2coc3ccccc3c2=O)cc1`, the result was Active.

The next data set deals with HCT-116. Nature of the data set: Antiproliferative activity against human HCT116 cells by MTT assay.
Settings: not given
It counts as functional, cell-based. The procedure, abridged: as §1
Molecule `Nc1ccccc1NC(=O)c1ccc(CC2Cc3ccccc3C2=O)cc1` (stereo unspecified) returned an IC50 of 0.6 µM.

`COc1ccc(Cn2c(=O)n(Cc3ccc(C(=O)Nc4ccccc4N)cc3)c(=O)c3ccccc32)cc1`: the IC50 was determined as 0.8 µM.

`Cn1c(=O)n(Cc2ccc(C(=O)Nc3ccccc3N)cc2)c(=O)c2ccccc21` yielded an IC50 of 0.7 µM.

For `Nc1ccccc1NC(=O)c1ccc(Cn2c(=O)c3ccccc3n(CCN3CCOCC3)c2=O)cc1`, inhibition was half-maximal at 1 µM (IC50).

For `CN(C)CCn1c(=O)n(Cc2ccc(C(=O)Nc3ccccc3N)cc2)c(=O)c2ccccc21`, the IC50 was found to be 1 µM.

For the molecule `Nc1ccccc1NC(=O)c1ccc(CN2Cc3ccccc3C2=O)cc1`, it took 0.5 µM to reach half-maximal inhibition (IC50).

`Nc1ccccc1NC(=O)c1ccc(Cn2nnc3ccccc3c2=O)cc1` returned an IC50 of 0.6 µM.

`Nc1ccccc1NC(=O)c1ccc(Cn2cnc3ccsc3c2=O)cc1` came in with a concentration for half-maximal inhibition (IC50) of 0.7 µM.

`Nc1ccccc1NC(=O)c1ccc(Cc2coc3ccccc3c2=O)cc1`: the IC50 came to 0.3 µM.

Test system in the next data set: not listed separately
The data set is described as follows: Oral bioavailability in Sprague-Dawley rat at 5.0 mg/kg, po. The following applies: in vivo. Type of data set: ADME, organism-based. The procedure, abridged: as §2
For orientation: bioavailability means dose-corrected exposure relative to a reference, in per cent. Higher therefore signals good availability. Consider `CN(C)CCn1c(=O)n(Cc2ccc(C(=O)Nc3ccccc3N)cc2)c(=O)c2ccccc21`, for which the bioavailability is 38%.

`Nc1ccccc1NC(=O)c1ccc(CN2Cc3ccccc3C2=O)cc1` showed a bioavailability of 34%.

For the molecule `Nc1ccccc1NC(=O)c1ccc(Cn2cnc3ccsc3c2=O)cc1`, the bioavailability was determined as 47%.

For another data set, the system named is A549. The data set is described as follows: Antitumor activity against A549 xenografted nude mouse assessed as tumor growth inhibition at 80 mg/kg, po after 14 days. The following applies: A549, 336 h. Type of data set: functional, Homo sapiens. The procedure, abridged: (§3)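 Human tumour xenografts (A549 non-small cell lung, DU145 prostate, HCT116 colon) grown in nude mice, 6 animals per group. Dosing once daily for 14 days, intraperitoneal or oral. Read-out is % tumour growth inhibition versus vehicle-treated control animals.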
What is called inhibition in vivo is how much of the control response was suppressed. `Nc1ccccc1NC(=O)c1ccc(Cn2cnc3ccsc3c2=O)cc1`: the inhibition in vivo at 80 mg/kg was determined as 42%.

The subject of a further data set is T-24. Nature of the data set: Induction of histone H4 acetylation in human T24 cells after 16 hrs by immunoblot relative to MS-275. Type of data set: functional, cell-based. The following applies: T-24, 16 h. The procedure, abridged: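 T24 cells exposed to 0, 1, 5 and 25 µM for 16 h, then harvested. Histones acid-extracted, run on SDS–PAGE and immunoblotted with antibodies to H4 and to acetylated H4. Relative effective concentration expressed against MS-275 at 1 µM.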
Molecule `Nc1ccccc1NC(=O)c1ccc(CC2Cc3ccccc3C2=O)cc1` (stereo unspecified) yielded an EC50 of less than 1 µM.

As to `COc1ccc(Cn2c(=O)n(Cc3ccc(C(=O)Nc4ccccc4N)cc3)c(=O)c3ccccc32)cc1`, the EC50 is 1 µM.

In the case of `Cn1c(=O)n(Cc2ccc(C(=O)Nc3ccccc3N)cc2)c(=O)c2ccccc21`, the EC50 worked out at 1 µM.

In turn, `Nc1ccccc1NC(=O)c1ccc(Cn2c(=O)c3ccccc3n(CCN3CCOCC3)c2=O)cc1` showed an EC50 of 3 µM.

The molecule `CN(C)CCn1c(=O)n(Cc2ccc(C(=O)Nc3ccccc3N)cc2)c(=O)c2ccccc21` showed an EC50 of 1 µM.

Turning to `Nc1ccccc1NC(=O)c1ccc(CN2Cc3ccccc3C2=O)cc1`, a half-maximal response (EC50) required 1 µM.

`Nc1ccccc1NC(=O)c1ccc(Cn2nnc3ccccc3c2=O)cc1`: the EC50 was 1 µM.

For the molecule `Nc1ccccc1NC(=O)c1ccc(Cn2cnc3ccsc3c2=O)cc1`, the EC50 is 1 µM.

Molecule `Nc1ccccc1NC(=O)c1ccc(Cc2coc3ccccc3c2=O)cc1` displayed an EC50 of 1 µM.

The test system of another data set is DU-145. Nature of the data set: Antitumor activity against DU145 xenografted nude mouse assessed as tumor growth inhibition at 80 mg/kg, po after 14 days. The following applies: DU-145, 336 h. Type of data set: functional, Homo sapiens. An outline of the steps: as §3
`Nc1ccccc1NC(=O)c1ccc(Cn2cnc3ccsc3c2=O)cc1`: the inhibition in vivo at 80 mg/kg stood at 45%.

For another data set, the system named is HCT-116. Nature of the data set: Cell cycle arrest in HCT116 cells by accumulation at G2/M phase. It counts as functional, cell-based. The following applies: Homo sapiens.
Turning to `Nc1ccccc1NC(=O)c1ccc(CC2Cc3ccccc3C2=O)cc1` (stereo unspecified), the outcome was Active.

Consider `COc1ccc(Cn2c(=O)n(Cc3ccc(C(=O)Nc4ccccc4N)cc3)c(=O)c3ccccc32)cc1`, for which the outcome was Active.

With `Cn1c(=O)n(Cc2ccc(C(=O)Nc3ccccc3N)cc2)c(=O)c2ccccc21`, the outcome was Active.

For `Nc1ccccc1NC(=O)c1ccc(Cn2c(=O)c3ccccc3n(CCN3CCOCC3)c2=O)cc1`, the result was Active.

With `CN(C)CCn1c(=O)n(Cc2ccc(C(=O)Nc3ccccc3N)cc2)c(=O)c2ccccc21`, the outcome was Active.

Regarding `Nc1ccccc1NC(=O)c1ccc(CN2Cc3ccccc3C2=O)cc1`, the outcome was Active.

For the molecule `Nc1ccccc1NC(=O)c1ccc(Cn2nnc3ccccc3c2=O)cc1`, the outcome was Active.

With `Nc1ccccc1NC(=O)c1ccc(Cn2cnc3ccsc3c2=O)cc1`, the outcome was Active.

On to `Nc1ccccc1NC(=O)c1ccc(Cc2coc3ccccc3c2=O)cc1`, for which the result was Active.

The next data set addresses Histone deacetylase 1 (Homo sapiens, UniProt Q13547). Nature of the data set: Inhibition of human recombinant HDAC1 expressed in insect Sf9 cells.
Settings: not given
The procedure, abridged: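 FLAG-tagged recombinant HDAC1 expressed in Sf9 cells, purified by anti-FLAG affinity resin and size-exclusion chromatography. Substrate BocLys(acetyl)AMC. Deacetylated product detected fluorometrically after trypsin release of AMC (excitation 360 nm). IC50 determined.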
In the case of `Nc1ccccc1NC(=O)c1ccc(CC2Cc3ccccc3C2=O)cc1` (stereo unspecified), the IC50 amounted to 0.1 µM.

Consider `COc1ccc(Cn2c(=O)n(Cc3ccc(C(=O)Nc4ccccc4N)cc3)c(=O)c3ccccc32)cc1`, for which the IC50 was 0.1 µM.

For `Cn1c(=O)n(Cc2ccc(C(=O)Nc3ccccc3N)cc2)c(=O)c2ccccc21`, the IC50 was determined as 0.1 µM.

Consider `Nc1ccccc1NC(=O)c1ccc(Cn2c(=O)c3ccccc3n(CCN3CCOCC3)c2=O)cc1`, for which the IC50 was determined as 0.4 µM.

For `CN(C)CCn1c(=O)n(Cc2ccc(C(=O)Nc3ccccc3N)cc2)c(=O)c2ccccc21`, the IC50 worked out at 0.3 µM.

Take `Nc1ccccc1NC(=O)c1ccc(CN2Cc3ccccc3C2=O)cc1`: the half-maximal inhibitory concentration (IC50) was determined as 0.1 µM.

Turning to `Nc1ccccc1NC(=O)c1ccc(Cn2nnc3ccccc3c2=O)cc1`, the IC50 was found to be 0.2 µM.

Consider `Nc1ccccc1NC(=O)c1ccc(Cn2cnc3ccsc3c2=O)cc1`, for which the IC50 turned out to be 0.2 µM.

Take `Nc1ccccc1NC(=O)c1ccc(Cc2coc3ccccc3c2=O)cc1`: the IC50 came to 0.03 µM.
